Experimental data: ChEMBL document CHEMBL4371071, “Muscarinic agonist, (±)-quinuclidin-3-yl-(4-fluorophenethyl)(phenyl)carbamate: High affinity, but low subtype selectivity for human M1 - M5 muscarinic acetylcholine receptors” (Bioorg Med Chem Lett, 2019)
The source made the active and inactive calls. The rule behind the calls is not given here.

Tests used:
[1] = molecular target: T1, Muscarinic acetylcholine receptor M2 (Homo sapiens, UniProt P08172); assay: Displacement of [3H]NMS from human M2 AChR expressed in CHO cell membranes after 1 to 2 hrs by liquid scintillation spectrometry method
T1 sequence (P08172 whole entry): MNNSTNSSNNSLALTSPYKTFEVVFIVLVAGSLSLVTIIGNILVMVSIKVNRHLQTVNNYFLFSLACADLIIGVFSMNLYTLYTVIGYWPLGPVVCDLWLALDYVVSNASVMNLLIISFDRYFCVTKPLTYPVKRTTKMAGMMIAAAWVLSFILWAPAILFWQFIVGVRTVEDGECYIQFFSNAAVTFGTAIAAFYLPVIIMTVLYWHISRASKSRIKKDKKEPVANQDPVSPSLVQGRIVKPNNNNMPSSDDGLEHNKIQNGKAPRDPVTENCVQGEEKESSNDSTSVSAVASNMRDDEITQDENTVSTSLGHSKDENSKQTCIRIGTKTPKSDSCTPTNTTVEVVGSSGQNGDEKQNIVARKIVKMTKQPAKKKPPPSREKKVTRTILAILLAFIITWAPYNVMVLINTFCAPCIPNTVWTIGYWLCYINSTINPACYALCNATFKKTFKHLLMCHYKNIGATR
How it was run: (§1)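 CHO membranes expressing the human subtype (20 µg protein/well) with 0.3 nM [3H]NMS and analog (1 nM–100 µM) in 50 mM Tris-HCl pH 7.4, 2 h at 25 °C. […] Filtered on GF/B, washed, counted by scintillation. IC50 taken from curves to give Ki; three independent experiments in duplicate.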

[2] = molecular target: T2, Muscarinic acetylcholine receptor M2 (Homo sapiens) (UniProt P08172); assay: Displacement of [3H]NMS from human M2 AChR expressed in CHO cell membranes at 100 uM after 1 to 2 hrs by liquid scintillation spectrometry method relative to control
T2 sequence (whole entry): T1 sequence (P08172 whole entry)
How it was run: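 CHO membranes expressing the human subtype (20 µg protein/well) with 0.3 nM [3H]NMS and analog (1 nM–100 µM) in 50 mM Tris-HCl pH 7.4, 2 h at 25 °C. Filtered on GF/B, washed, counted by scintillation. IC50 taken from curves to give Ki; three independent experiments in duplicate.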

[3] = molecular target: T3, Muscarinic acetylcholine receptor M5 (Homo sapiens, UniProt P08912); assay: Displacement of [3H]NMS from human M5 AChR expressed in CHO cell membranes after 1 to 2 hrs by liquid scintillation spectrometry method
T3 sequence (P08912 whole entry): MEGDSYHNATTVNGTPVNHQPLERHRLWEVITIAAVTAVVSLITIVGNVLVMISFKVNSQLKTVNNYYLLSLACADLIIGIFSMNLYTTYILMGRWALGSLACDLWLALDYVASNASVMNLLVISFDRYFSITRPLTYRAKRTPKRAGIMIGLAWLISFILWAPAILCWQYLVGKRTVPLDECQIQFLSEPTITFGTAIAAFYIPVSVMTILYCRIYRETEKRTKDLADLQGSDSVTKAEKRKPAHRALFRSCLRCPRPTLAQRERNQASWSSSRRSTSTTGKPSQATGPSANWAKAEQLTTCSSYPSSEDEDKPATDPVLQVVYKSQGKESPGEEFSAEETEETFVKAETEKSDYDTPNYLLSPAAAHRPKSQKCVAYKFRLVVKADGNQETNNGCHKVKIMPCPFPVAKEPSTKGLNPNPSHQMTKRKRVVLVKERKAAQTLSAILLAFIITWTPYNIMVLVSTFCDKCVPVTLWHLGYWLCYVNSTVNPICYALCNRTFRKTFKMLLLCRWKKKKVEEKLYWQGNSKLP
How it was run: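 CHO membranes expressing human M5 (10 µg protein/well) with 0.3 nM [3H]NMS and analog (1 nM–100 µM) in 50 mM Tris-HCl pH 7.4, 2 h at 25 °C. Filtered on GF/B, counted by scintillation. IC50 converted to Ki; three independent experiments in duplicate.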

[4] = molecular target: T4, Muscarinic acetylcholine receptor M5 (Homo sapiens) (UniProt P08912); assay: Displacement of [3H]NMS from human M5 AChR expressed in CHO cell membranes at 100 uM after 1 to 2 hrs by liquid scintillation spectrometry method relative to control
T4 sequence (whole entry): T3 sequence (P08912 whole entry)
How it was run: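 CHO membranes expressing human M5 (10 µg protein/well) with 0.3 nM [3H]NMS and analog (1 nM–100 µM) in 50 mM Tris-HCl pH 7.4, 2 h at 25 °C. […] Filtered on GF/B, counted by scintillation. IC50 converted to Ki; three independent experiments in duplicate.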

Homo sapiens [5] = species on record: Homo sapiens; assay: Selectivity ratio of Ki for displacement of [3H]NMS from human M1 AChR expressed in CHO cell membranes to Ki for displacement of [3H]NMS from human M5 AChR expressed in CHO cell membranes
Homo sapiens [6] = species on record: Homo sapiens; assay: Selectivity ratio of Ki for displacement of [3H]NMS from human M2 AChR expressed in CHO cell membranes to Ki for displacement of [3H]NMS from human M3 AChR expressed in CHO cell membranes
[7] = molecular target: T5, Muscarinic acetylcholine receptor M4 (Homo sapiens) (UniProt P08173); assay: Displacement of [3H]NMS from human M4 AChR expressed in CHO cell membranes at 100 uM after 1 to 2 hrs by liquid scintillation spectrometry method relative to control; how it was run: as §1
T5 sequence (whole entry): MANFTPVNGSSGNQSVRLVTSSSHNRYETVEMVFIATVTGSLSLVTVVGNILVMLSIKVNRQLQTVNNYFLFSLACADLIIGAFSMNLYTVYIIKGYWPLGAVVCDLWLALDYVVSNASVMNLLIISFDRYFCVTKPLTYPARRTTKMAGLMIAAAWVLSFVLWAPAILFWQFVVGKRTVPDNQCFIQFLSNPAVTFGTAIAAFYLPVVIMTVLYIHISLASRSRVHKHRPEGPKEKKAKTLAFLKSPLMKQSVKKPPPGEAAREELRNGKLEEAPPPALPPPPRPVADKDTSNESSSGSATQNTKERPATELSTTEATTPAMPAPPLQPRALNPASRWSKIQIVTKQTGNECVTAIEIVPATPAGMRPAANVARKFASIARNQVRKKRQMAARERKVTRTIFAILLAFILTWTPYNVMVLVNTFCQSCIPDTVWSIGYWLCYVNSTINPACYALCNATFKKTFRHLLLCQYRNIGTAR

[8] = molecular target: Muscarinic acetylcholine receptor (Rattus norvegicus) (UniProt P08482+P08483+P08485+P08911+P10980); assay: Agonist activity at muscarinic acetylcholine receptor in superfused rat striatal slices assessed as augmentation of oxotremorine-induced [3H]DA release at 1 to 10 uM preincubated for 35 mins in presence of [3H]DA followed by oxotremorine addition and measured after 25 mins in presence of scopolamine by liquid scintillation spectroscopic method
How it was run: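 Rat striatal slices (500 µm) in Krebs' buffer pH 7.4 at 34 °C for 60 min, with 0.1 µM [3H]DA over the final 30 min. Superfused at 0.6 mL/min with 10 µM nomifensine and 10 µM pargyline; 5-min fractions. Basal outflow taken over 15 min, then test agent 35 min, then 100 µM oxotremorine 25 min. Overflow = summed radioactivity minus basal, by scintillation; n = 4–10.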

[9] = molecular target: Muscarinic acetylcholine receptor M3 (Homo sapiens, UniProt P20309); conditions: CHO, at 100 µM
Sequence of Muscarinic acetylcholine receptor M3 (P20309 whole entry, looked up): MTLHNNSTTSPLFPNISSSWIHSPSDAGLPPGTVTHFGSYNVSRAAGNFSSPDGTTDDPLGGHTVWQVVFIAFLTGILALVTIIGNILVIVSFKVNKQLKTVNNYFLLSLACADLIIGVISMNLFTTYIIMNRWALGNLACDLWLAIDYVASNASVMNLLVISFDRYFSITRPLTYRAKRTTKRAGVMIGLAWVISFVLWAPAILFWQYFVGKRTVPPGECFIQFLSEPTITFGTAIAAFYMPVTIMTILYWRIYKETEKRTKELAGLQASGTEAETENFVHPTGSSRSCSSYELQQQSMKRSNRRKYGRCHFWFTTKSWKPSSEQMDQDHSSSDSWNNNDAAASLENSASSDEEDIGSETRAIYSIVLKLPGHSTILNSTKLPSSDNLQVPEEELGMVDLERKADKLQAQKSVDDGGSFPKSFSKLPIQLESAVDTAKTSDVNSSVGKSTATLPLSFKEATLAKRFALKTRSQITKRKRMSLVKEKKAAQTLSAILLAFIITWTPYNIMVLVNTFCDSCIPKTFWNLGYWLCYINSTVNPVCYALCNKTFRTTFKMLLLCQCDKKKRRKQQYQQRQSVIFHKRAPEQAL

In the case of O=C(OC1CN2CCC1CC2)N(CCc1ccc(F)cc1)c1ccccc1 (racemic), the Ki [1] is reported as 13 nM, the Imax [2] is reported as 100% and the Ki [3] is reported as 1.8 nM. It also gave an Imax [4] of 99.8%, a Ratio Ki (Homo sapiens [5]) of 1.1 and a Ratio Ki (Homo sapiens [6]) of 5. The Imax [7] was 99.8%, the Activity [8] was “inactive” and the Imax [9] was 100%.
